# HTRA1 inhibitor: HTRA1 serine protease inhibitors, primary screen, biochemical, fluorescence polarization, HTS; Q92743; recombinant HTRA1, FP-rhodamine activity-based probe; inhibition, % at 5.96 µM; 340,000 tested, 0.5% active; in the data active = inhibition above about 36%;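 note: 0% = enzyme with DMSO and 100% = wells lacking enzyme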
# Target sequence (Q92743 whole entry, looked up): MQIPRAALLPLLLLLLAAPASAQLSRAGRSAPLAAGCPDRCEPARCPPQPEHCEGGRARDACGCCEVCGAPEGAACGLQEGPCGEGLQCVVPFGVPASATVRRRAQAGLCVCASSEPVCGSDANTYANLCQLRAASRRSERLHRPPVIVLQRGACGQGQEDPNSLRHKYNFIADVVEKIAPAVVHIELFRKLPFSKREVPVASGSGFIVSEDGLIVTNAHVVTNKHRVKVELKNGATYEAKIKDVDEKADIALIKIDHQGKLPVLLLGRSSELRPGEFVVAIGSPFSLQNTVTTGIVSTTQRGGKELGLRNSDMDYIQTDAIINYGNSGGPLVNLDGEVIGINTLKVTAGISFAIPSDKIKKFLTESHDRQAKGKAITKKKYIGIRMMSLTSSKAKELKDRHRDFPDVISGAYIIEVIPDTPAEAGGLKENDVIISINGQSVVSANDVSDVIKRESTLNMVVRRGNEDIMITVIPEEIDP
# TCR CD3 inh: inhibitors of human TCR-CD3 interaction, primary screen, biochemical, fluorescence, TAMRA-labeled TCR probe | T-cell receptor (TCR) | inhibition, % at 9.4 µM | 360,000 tested, 0.37% active; in the data active = inhibition above about 19%;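 note: recombinant mutant TCR 2C K166C tagged with TAMRA read by polarization; 0% = receptor in buffer alone and 100% = receptor with positive control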
# SIAE primary: human SIAE inhibitors, primary screen, biochemical, fluorescence polarization, FP-Rh probe, 1536-well HTS. Sialate O-acetylesterase (Homo sapiens), Q9HAT2. inhibition, % at 9.66 µM. 370,000 tested, 0.69% active. SIAE FP-Rh probe binding;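 active = inhibition above a cutoff: mean of compounds within the control limits plus 3 SD of those, cut at about 17% in these data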;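 note: 0% = plate median of compound wells and 100% = probe without SIAE protein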
# pPAFAH inh: pPAFAH enzyme inhibitors, primary screen, biochemical, fluorescence polarization, human; 330,000 tested, 1.5% active; recombinant pPAFAH, FP-rhodamine probe fluorescence polarization; inhibition, % at 3.39 µM;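 active = inhibition above the mean inhibition across the screen plus 3 SD, cut at about 25% in these data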;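 note: inhibitors block binding of the rhodamine activity-based probe so polarization drops; 0% = enzyme with DMSO and 100% = wells lacking pPAFAH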
# ABHD4 inh: ABHD4 inhibitors, primary screen, biochemical, fluorescence polarization, mouse; purified mABHD4, FP-Rh probe fluorescence polarization; inhibition, % at 8.92 µM; 370,000 tested, 0.54% active; AID 720543, 2013;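 active = inhibition exceeding the mean over every tested compound plus 3 SD, cut at about 30% in these data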;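 note: 0% = plate median of compound wells and 100% = S159A mutant with DMSO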
#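 Assay system: mABHD4 protein; medium: HEPES pH 7.0, NaCl, Pluronic buffer; dosing: 8.92 µM, single dose; schedule: 45 min + 60 min at 25 °C; signal: FP readout, ex 525 nm / em 598 nm; read-out: normalized percent inhibition of probe labeling; repeats: single replicate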
# * = called active by the depositor; nt = no result shown; ! = a repeat was not active. Compounds with a hit are over-represented: about 2.3% of the library has one in this group of screens.
SMILES,HTRA1 inhibitor,TCR CD3 inh,SIAE primary,pPAFAH inh,ABHD4 inh
O=Cc1cc2ccccc2nc1SCc1ccc(Cl)c(Cl)c1,-0.1,4.0,-6.8,0.0,-1.3
COc1cccc(C2NC(CCSC)(C(=O)O)C3C(=O)N(C(C)C)C(=O)C23)c1O (stereo not drawn),-4.5,-0.8,20.6*,2.8,-2.0
O=C1N/C(=N\S(=O)(=O)Cc2ccccc2)S/C1=C/c1cc([N+](=O)[O-])ccc1O,8.3,0.0,-23.5,31.9*,17.9
Fc1ccccc1Cn1ccc2ccc(-c3ccc4ccn(Cc5ccccc5)c4c3)cc21,nt,nt,8.7,nt,2.9
O=C(Nc1cc(S(=O)(=O)N2CCCCC2)ccc1O)c1ccccc1NS(=O)(=O)c1ccc(F)c(F)c1,-38.6,0.4,-13.0,34.0*,-3.7
COC(=O)c1cc(-c2cccc(OCc3ccccc3)c2)c(=O)n2c1CCC2,nt,nt,-2.2,nt,-11.9
CC(C)CN1C[C@@H]2CSCCS(=O)(=O)N2C1=O,nt,nt,5.2,nt,3.9
CC(C)CC1=C/C(=C/c2ccc(-c3ccccc3)o2)C(=O)O1,-19.7,-4.9,2.5,29.1*,18.9
N#CCC(=O)Nc1sc2c(c1C(N)=O)CCCC2,-3.6,-2.3,0.0,32.7*,-16.9
CCOc1ccc(NC(=S)Nc2cccc3cnccc23)cc1,12.3,-0.2,8.2,2.2,12.0
CCOc1ccc(NS(=O)(=O)c2ccc(C(=O)N3CC(C)OC(C)C3)cc2)cc1 (stereo not drawn),0.7,-1.5,-3.7,29.3*,5.5
COc1ccccc1C(=O)NCC(=O)OCc1csc(-c2ccccc2)n1,-9.5,0.2,-6.8,-2.5,-15.2
C/C(=N\NC(=O)c1cccs1)c1ccc2c(c1)OCO2,nt,-1.2,-0.3,28.3*,1.1
O=S(=O)(Nc1ccc(-n2cccc2)cc1)c1ccccc1,-16.7,-4.6,11.0,22.4,-11.2
CN1CCN(C(=O)c2ccc(S(=O)(=O)Nc3ccccc3)cc2)CC1,2.6,2.3,-1.6,25.3*,1.2
COc1ccc(CN(C)CC#Cc2ccccc2)c(OC)c1,nt,nt,3.6,nt,-3.8
C(=Nc1ccc(Nc2ccccc2)cc1)c1ccc2ccccc2c1,72.6*,nt,nt,11.1,nt
O=C(N[C@H]1C/C=C\C[C@@H](CC(=O)N(CCO)Cc2ccccc2)C(=O)N[C@H](Cc2c[nH]c3ccccc23)COC1=O)OCC1c2ccccc2-c2ccccc21,-15.9,-1.3,10.8,13.1,-15.0
COc1ccccc1CNC(=O)COC(=O)c1ccc(S(=O)(=O)N2CCCCC2)cc1,5.5,3.4,3.3,5.5,4.8
O=C(Nc1c(-c2ccc(C(F)(F)F)cc2)nc2ncccn12)c1ccccc1,nt,nt,4.0,nt,7.3
COc1ccc(-c2c(Cc3ccccc3)nc(NC(=O)c3ccccc3)n2Cc2ccc(OC)cc2OC)cc1,nt,nt,0.1,nt,5.7
O=C(NCCc1c[nH]c2ccccc12)OCc1cn(Cc2cc(F)cc(F)c2)nn1,nt,nt,6.2,nt,-8.2
CCOC(=O)c1ccc(NC(=S)N2CCCC(C(=O)N3CCCC3)C2)cc1 (stereo not drawn),-3.6,-6.7,4.7,31.9*,7.2
Cc1ccc(C)c(N2CCN(c3ncccc3[N+](=O)[O-])CC2)c1,1.0,4.3,0.2,27.6*,-10.9
C=CCCC(=O)N(Cc1ccccc1)c1ccccc1C(=O)Nc1cc(OC)ccc1OC,nt,nt,3.4,nt,-3.1
SMILES,HTRA1 inhibitor,TCR CD3 inh,SIAE primary,pPAFAH inh,ABHD4 inh
Cn1cccc1C(=O)OCC(=O)Nc1ccc2c(c1)CCC2,-1.9,-2.1,-5.7,27.8*,-11.1
Cc1nc2cc(C(=O)O)ccc2n1-c1ccccc1,1.2,1.5,-3.4,5.8,2.1
Cc1ccc(Cl)cc1NC1=C/C(=N\S(=O)(=O)c2cccs2)c2ccccc2C1=O,40.1*!,-1.9,7.2,25.1*,22.3
COc1ccc(N2CCN(CCCNC(=O)COc3ccc(C)cc3)CC2)cc1,nt,nt,3.0,nt,0.3
Cc1ccc(C)c(C(=O)N(Cc2nc(-c3ccc(Cl)cc3)no2)C(C)C)c1,-42.2,3.6,-5.6,27.0*,7.5
O=C1CCCC2=C1C(c1ccncc1)c1c(nc(SCc3ccccc3Cl)[nH]c1=O)N2 (stereo not drawn),-13.1,-5.4,-27.5,0.8,-6.2
CC(C)c1ccc(NS(=O)(=O)c2ccc3[nH]cc(C(=O)N4CCC(C(N)=O)CC4)c(=O)c3c2)cc1,-4.3,9.7,-9.4,69.6*,-3.5
Cc1cc(C(=O)OCC(=O)N2CC(=O)Nc3ccccc32)c(C)n1-c1ccccc1,-13.2,3.0,-0.6,22.4,-2.3
CCOc1ccc(NS(=O)(=O)c2ccc(SC)cc2)cc1,-21.8,9.0,-2.9,33.7*,-5.7
Nc1[nH]c(C(=O)c2ccccc2)c(-c2ccccc2C(F)(F)F)c1C(=O)NCc1ccc(F)cc1,nt,-1.4,-2.5,nt,0.7
COc1cc(/C=N/N2CCCCC2)cc([N+](=O)[O-])c1O,12.8,4.0,10.0,28.5*,5.5
O=C(NCc1ccccc1)C(c1cccs1)N(C(=O)c1csnn1)C1CC1 (stereo not drawn),2.5,2.4,-5.8,-4.4,-0.1
COc1cc(N)c2ncccc2c1Cl,6.3,9.8,15.0,nt,34.5*
O=C(NCCCN1CCOCC1)c1cccc(S(=O)(=O)Nc2ccc(F)cc2)c1,-9.3,-5.0,-4.2,27.0*,0.0
COc1ccccc1CNC(=O)CSc1ccsc1[N+](=O)[O-],1.9,11.9,-4.9,5.4,4.4
CCOc1ccc(-n2cc(-c3ccccc3)c3c(SC(C)C(=O)OC)ncnc32)cc1 (stereo not drawn),-18.1,-0.4,-1.3,30.3*,-13.0
O=C(COC(=O)CCC1CCCC1)Nc1cccc(S(=O)(=O)N2CCOCC2)c1,-17.8,-1.8,-6.5,25.5*,-1.9
COc1ccc(N2C(=O)c3ccccc3NC(=O)C2C(=O)Nc2ccc(N3CCOCC3)cc2)cc1 (stereo not drawn),nt,4.8,15.5,nt,5.8
O=C(OCCOc1cccc(Cl)c1)c1cc(S(=O)(=O)N2CCOCC2)ccc1F,-17.1,10.7,0.1,31.0*,-5.4
Cc1ccc(C(=O)N2CCCC2)cc1S(=O)(=O)Nc1ccccc1,-0.6,-1.5,-3.3,30.4*,-3.1
O=C1N(Cc2ccccc2)c2ccccc2C12OCCO2,8.0,3.3,10.1,24.9*,-5.6
CCCC(=O)N1CCC(C(=O)NC2CCCc3ccccc32)CC1 (stereo not drawn),nt,nt,6.2,nt,-5.5
COc1cc(NC(=O)c2ccc(COc3ccccc3Br)o2)cc(OC)c1OC,-13.9,-3.5,6.3,25.9*,-5.0
COCCn1c(SCCCC(=O)c2ccc(Br)cc2)nnc1-c1ccncc1,-0.2,5.2,-3.5,1.2,-8.5

# Compound activity (PubChem BioAssay)
